Measurements of several laboratories.
Protocols differ between the studies behind these lines. pEC50, pIC50: −log10 of the molar value.
Cell line: NCI-H460
Observed: cell growth or viability

CCCc1n(Cc2ccc3ccccc3n2)cc[n+]1Cc1ccc2ccccc2c1
TGI (SRB): 10600 nM

Cc1cc(C)n(C(=S)[S][Au][PH](CCCCCC[PH]([Au][S]C(=S)n2nc(C)cc2C)(c2ccccc2)c2ccccc2)(c2ccccc2)c2ccccc2)n1
GI50 (SRB): 638 nM

COc1ccc(C(=O)/C=C/c2cccnc2)cc1S(N)(=O)=O
GI50 (SRB; 48 h): 9100 nM

COc1ccc(-c2ccc(-c3ccc(C(=N)N)nc3)s2)cc1Cl
GI50 (SRB): 1800 nM

COc1ccc(C(=O)/C=C/c2cc3c(cc2Br)OCO3)cc1S(N)(=O)=O
inhibition (SRB; 10 µM): 100%

CCc1n(Cc2ccc3ccccc3n2)cc[n+]1Cc1ccc2ccccc2c1
TGI (SRB): 10800 nM

C=CC(=O)Nc1cc(Nc2nc(N3CCc4sccc4C3)c3cccnc3n2)c(OC)cc1N(C)C
pIC50 (MTT): < 4.30

CN1C[C@H](C(=O)N[C@]2(C)O[C@@]3(O)[C@@H]4CCCN4C(=O)[C@H](Cc4ccccc4)N3C2=O)C[C@@H]2c3cccc4[nH]cc(c34)C[C@H]21
pEC50 (MTT; 72 h): 4.17

CCCCc1n(Cc2ccc3ccccc3n2)cc[n+]1Cc1ccc2ccccc2n1
TGI (SRB): 11600 nM

C=C(Cl)C(=O)Nc1cc(Nc2nc(N3CCSCC3)c3sccc3n2)c(OC)cc1N(C)CCN(C)C
pIC50 (MTT): 5.88

COc1ccc(C(=O)/C=C/c2cccc3ccccc23)cc1S(N)(=O)=O
GI50 (SRB; 48 h): 1800 nM

C=C(Cl)C(=O)Nc1cc(Nc2nc(N3CCOCC3)c3sccc3n2)c(OC)cc1N(C)CCN(C)C
pIC50 (MTT): 5.73

COc1cccc(Oc2ccccc2NC(=O)CNC(=O)c2cccc3ccccc23)c1
GI50 (SRB; 48 h): 295 nM

C=CC(=O)Nc1cccc(Oc2nc(Nc3ccc(N4CCN(C)CC4)cc3)nc3ccsc23)c1
pIC50 (MTT): 6.19

COc1ccccc1/C=C/C(=O)c1ccc(OC)c(S(N)(=O)=O)c1
GI50 (SRB; 48 h): 2100 nM

C=C(Cl)C(=O)Nc1cc(Nc2nc(Nc3cnn(C)c3)c3sccc3n2)c(OC)cc1N1CCN(C)CC1
pIC50 (MTT): 6.62

COc1ccc(C(=O)/C=C/c2ccc3ccccc3c2)cc1S(N)(=O)=O
inhibition (SRB; 10 µM): 98%

C/C=C/C(=O)Nc1cc(Nc2nc(Nc3cnn(C)c3)c3sccc3n2)c(OC)cc1N(C)CCN(C)C
pIC50 (MTT): < 4.30

COc1ccc(C(=O)/C=C/c2cccc(Cl)c2)cc1S(N)(=O)=O
inhibition (SRB; 10 µM): 97%

c1ccc(-c2n(Cc3ccc4ccccc4c3)cc[n+]2Cc2ccc3ccccc3c2)cc1
TGI (SRB): 2870 nM
